Experimental data as given in ChEMBL document CHEMBL1127458, “Synthesis and quantitative structure-activity relationships of anticonvulsant 2,3,6-triaminopyridines” (J Med Chem, 1994).

species on record: Mus musculus; experiment: Effective dosage for inhibition of maximal electroshock stimulated convulsions; format: functional
Method in brief: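 Mice (male Carworth Farms #1), groups of at least eight, were given various doses and tested at the previously determined time of peak effect. Protection was defined as abolition of the hind limb tonic extension component of the seizure. Dosing continued until at least two points lay between 0% and 100% protection. The 50% dose and 95% confidence interval were derived by Finney's method.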

First: CCOC(=O)Nc1ccc(NCc2ccccc2)nc1N.Cl
Second: CCOC(=O)Nc1ccc(NCc2ccccc2C)nc1N.Cl
The “Log 1/ED50” value of the first is lower: 4.214 for the first, 4.872 for the second.

`CCOC(=O)Nc1ccc(NC(C)c2ccc(F)cc2)nc1N.Cl` (stereo not given) and `CCOC(=O)Nc1ccc(NCc2ccc(F)cc2)nc1N.Cl` are within 0.2 log units of each other in “Log 1/ED50” value: 3.938 for the first, 4.13 for the second.

Going from `CCOC(=O)Nc1ccc(NCc2ccc(C(F)(F)F)cc2)nc1N.Cl` to `CCOC(=O)Nc1ccc(NCc2ccc(Cl)cc2)nc1N.Cl`, the “Log 1/ED50” value rises from 4.146 to 4.388.

Going from `Cl.Nc1nc(NCc2ccccc2)ccc1NC(=O)Oc1ccccc1` to `Cl.Nc1nc(NCc2ccc(F)cc2)ccc1NC(=O)Oc1ccccc1`, the “Log 1/ED50” value falls from 3.942 to 3.724.

Going from `CC(=O)Nc1ccc(NCc2ccc(F)cc2)nc1N.Cl` to `COC(=O)Nc1ccc(NCc2ccc(F)cc2)nc1N.Cl`, the “Log 1/ED50” value rises from 3.567 to 4.11.

Compared with `CCOC(=O)Nc1ccc(NCc2c(C)cccc2C)nc1N.Cl`, `CCOC(=O)Nc1ccc(NCc2c(C)cc(C)cc2C)nc1N.Cl` is higher in “Log 1/ED50” value: 5.01 for the first, 5.268 for the second.

`Cl.Nc1nc(NCc2ccc(F)cc2)ccc1NC(=O)OCCCl` and `C=CCOC(=O)Nc1ccc(NCc2ccc(F)cc2)nc1N` are within 0.2 log units of each other in “Log 1/ED50” value: 4.46 for the first, 4.48 for the second.

Compared with `CCOC(=O)Nc1ccc(NCc2ccc(S(N)(=O)=O)cc2)nc1N.Cl`, `CCOC(=O)Nc1ccc(NCc2ccc(C(C)=O)cc2)nc1N.Cl` is higher in “Log 1/ED50” value: 3.572 for the first, 3.831 for the second.

Going from `Cc1noc(C)c1C(=O)Nc1ccc(NCc2ccc(F)cc2)nc1N.Cl` to `CCOC(=O)Nc1ccc(NCc2ccc(NC(C)=O)cc2)nc1N.Cl`, the “Log 1/ED50” value falls from 3.94 to 3.487.

Going from `CCOC(=O)Nc1ccc(NCc2ccc(C)c(Cl)c2)nc1N.Cl` to `CCOC(=O)Nc1ccc(NCc2ccc(C)cc2C)nc1N.Cl`, the “Log 1/ED50” value rises from 4.083 to 4.53.

`CCOC(=O)Nc1ccc(NCc2ccc(F)cc2F)nc1N.Cl` and `CCOC(=O)Nc1ccc(NCc2cccc(F)c2)nc1N.Cl` are within 0.2 log units of each other in “Log 1/ED50” value: 4.321 for the first, 4.297 for the second.

Compared with `Cl.Nc1nc(NCc2ccc(F)cc2)ccc1N1CCOC1=O`, `Cl.Nc1nc(NCc2ccc(Cl)cc2)ccc1NC(=O)Oc1ccccc1` is lower in “Log 1/ED50” value: 4.065 for the first, 3.507 for the second.

For `CCOC(=O)Nc1ccc(NCc2ccccc2O)nc1N.Cl`, the “Log 1/ED50” value was 3.896.
